Assay [1] deals with T1, Sodium-dependent serotonin transporter (Homo sapiens, UniProt P31645). The experiment in a line: biochemical. It counts as cell-based, HEK293.
The target of assay [2] is Sodium-dependent dopamine transporter (Homo sapiens, UniProt Q01959). The experiment in a line: Displacement of [3H]WIN-35428 from human DAT expressed in HEK293 cells. Type of assay: cell-based. The procedure, abridged: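 Stably transfected HEK293 membrane preparation (50-80 ug protein/tube) in 50 mM Tris-HCl pH 7.4, 100 mM NaCl. 0.5 nM radioligand with 6-12 test concentrations, on ice for 120 min. Nonspecific: 10 uM GBR12909. GF/B filtration, ice-cold Tris washes, scintillation counting. Triplicates per experiment; IC50 by iterative nonlinear fitting, converted to Ki.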
Sodium-dependent dopamine transporter, sequence (Q01959 whole entry): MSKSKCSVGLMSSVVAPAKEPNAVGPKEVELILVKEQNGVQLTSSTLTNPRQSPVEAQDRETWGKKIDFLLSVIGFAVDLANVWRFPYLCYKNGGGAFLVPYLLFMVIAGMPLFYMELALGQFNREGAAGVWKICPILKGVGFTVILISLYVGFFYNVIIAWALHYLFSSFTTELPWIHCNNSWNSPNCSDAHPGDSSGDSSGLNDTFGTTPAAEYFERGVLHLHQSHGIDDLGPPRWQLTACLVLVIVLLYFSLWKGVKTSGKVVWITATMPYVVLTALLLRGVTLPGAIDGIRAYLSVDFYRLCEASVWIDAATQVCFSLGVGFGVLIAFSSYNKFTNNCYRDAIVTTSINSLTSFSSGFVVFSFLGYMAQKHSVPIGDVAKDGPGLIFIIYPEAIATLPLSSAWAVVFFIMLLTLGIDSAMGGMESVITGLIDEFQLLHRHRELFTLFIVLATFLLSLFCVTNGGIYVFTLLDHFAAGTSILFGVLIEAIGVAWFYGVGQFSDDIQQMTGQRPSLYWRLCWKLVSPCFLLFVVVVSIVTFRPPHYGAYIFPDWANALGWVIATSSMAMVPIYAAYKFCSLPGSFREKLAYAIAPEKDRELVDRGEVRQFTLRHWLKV
(In a radioligand displacement assay an active substance lowers the binding of a labelled ligand.)

For assay [3], the target named is Sodium-dependent noradrenaline transporter (Homo sapiens, UniProt P23975). The experiment in a line: Displacement of [3H]nisoxetine from human NET expressed in HEK293 cells. It counts as cell-based. The procedure, abridged: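 Stably transfected HEK293 membrane preparation (50-80 ug protein/tube) in 50 mM Tris-HCl pH 7.4, 120 mM NaCl, 5 mM KCl. 0.5 nM radioligand with 6-12 test concentrations, 21 °C for 60 min. Nonspecific: 100 uM protriptyline. GF/B filtration, scintillation counting. Triplicates per experiment; IC50 by nonlinear fitting, converted to Ki.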
Sodium-dependent noradrenaline transporter, sequence (P23975 whole entry): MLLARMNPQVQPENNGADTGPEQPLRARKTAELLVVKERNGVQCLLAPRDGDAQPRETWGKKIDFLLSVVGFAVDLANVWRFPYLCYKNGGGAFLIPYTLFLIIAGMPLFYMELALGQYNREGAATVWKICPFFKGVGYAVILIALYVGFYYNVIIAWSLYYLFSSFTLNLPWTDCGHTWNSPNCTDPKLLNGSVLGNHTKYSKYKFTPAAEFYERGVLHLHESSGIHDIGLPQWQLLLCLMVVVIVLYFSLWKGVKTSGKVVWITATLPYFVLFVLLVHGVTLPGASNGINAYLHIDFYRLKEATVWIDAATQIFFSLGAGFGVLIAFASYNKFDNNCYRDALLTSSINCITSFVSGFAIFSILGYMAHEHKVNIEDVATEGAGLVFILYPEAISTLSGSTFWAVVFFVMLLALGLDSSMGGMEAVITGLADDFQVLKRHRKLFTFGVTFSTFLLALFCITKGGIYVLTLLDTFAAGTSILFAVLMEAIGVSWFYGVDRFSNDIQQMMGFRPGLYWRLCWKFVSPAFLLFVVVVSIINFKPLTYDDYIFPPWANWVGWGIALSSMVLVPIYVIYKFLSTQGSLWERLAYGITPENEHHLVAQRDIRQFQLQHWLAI

The target of assay [4] is T2, 5-hydroxytryptamine receptor 1A (Rattus norvegicus, UniProt P19327).
T2 sequence (P19327 whole entry): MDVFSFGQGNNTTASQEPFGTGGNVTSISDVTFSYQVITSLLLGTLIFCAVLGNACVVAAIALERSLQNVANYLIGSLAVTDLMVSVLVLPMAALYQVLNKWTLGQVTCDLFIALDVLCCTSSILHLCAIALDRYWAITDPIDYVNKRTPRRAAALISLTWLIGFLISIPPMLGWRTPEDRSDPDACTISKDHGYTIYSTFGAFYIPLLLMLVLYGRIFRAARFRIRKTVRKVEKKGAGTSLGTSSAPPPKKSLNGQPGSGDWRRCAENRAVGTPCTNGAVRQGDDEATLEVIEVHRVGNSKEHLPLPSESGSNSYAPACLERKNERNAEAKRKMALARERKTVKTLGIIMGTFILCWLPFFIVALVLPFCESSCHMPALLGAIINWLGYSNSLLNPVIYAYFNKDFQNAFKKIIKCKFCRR
The assay is described as follows: Displacement of [3H]8-OH-DPAT from 5HT1A receptor in rat cortical membrane. Type of assay: cell membranes. The procedure, abridged:
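Cortex from female SPRD rats (~200 g), homogenized and washed in 50 mM Tris-HCl pH 7.4. Membranes in 50 mM Tris-HCl pH 7.4, 4 mM CaCl2, 0.1% ascorbic acid with 0.3 nM radioligand and 6-12 test concentrations, 21 °C for 60 min. Nonspecific: 10 uM serotonin. GF/B filtration, scintillation counting.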

The target in assay [5] is T1, Sodium-dependent serotonin transporter. The experiment in a line: biochemical. It counts as cell-based, HEK293. This is another data set of the same source.

This note sets out measurements from ChEMBL document CHEMBL1150402, “Carbon-11 labeled indolylpropylamine analog as a new potential PET agent for imaging of the serotonin transporter” (Bioorg Med Chem, 2008).

T1 sequence (P31645 whole entry): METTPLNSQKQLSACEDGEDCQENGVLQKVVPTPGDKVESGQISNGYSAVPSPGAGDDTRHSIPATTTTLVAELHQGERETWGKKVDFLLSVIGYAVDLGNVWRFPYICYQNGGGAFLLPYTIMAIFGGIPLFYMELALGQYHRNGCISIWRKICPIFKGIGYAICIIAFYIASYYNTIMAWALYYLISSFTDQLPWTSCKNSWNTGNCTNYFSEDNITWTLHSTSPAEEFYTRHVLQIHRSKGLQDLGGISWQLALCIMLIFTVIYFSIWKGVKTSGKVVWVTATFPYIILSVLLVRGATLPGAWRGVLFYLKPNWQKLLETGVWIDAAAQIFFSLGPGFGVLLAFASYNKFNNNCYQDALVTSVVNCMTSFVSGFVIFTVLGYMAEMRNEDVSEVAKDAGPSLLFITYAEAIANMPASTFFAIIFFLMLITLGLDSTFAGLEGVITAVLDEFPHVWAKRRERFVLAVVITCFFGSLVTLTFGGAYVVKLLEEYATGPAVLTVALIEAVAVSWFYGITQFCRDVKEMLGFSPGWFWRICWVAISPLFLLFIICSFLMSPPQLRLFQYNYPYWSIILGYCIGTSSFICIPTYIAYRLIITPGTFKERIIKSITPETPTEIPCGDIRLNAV

The term Ki denotes a dissociation constant, usually derived from enzyme kinetics or from competition with a known ligand. A high value points to a looser hold on the target. As for `[11CH3]Oc1cccc2c1CCN(CCCc1c[nH]c3ccc(F)cc13)C2`, the Ki in assay [1] came out at 44.7 nM; in assay [2], 1480 nM; in assay [3], 2880 nM; in assay [4] it was 164 nM; in assay [5], 6.46 nM.

As to `[11CH3]Oc1cccc2c1CCN(CCCc1c[nH]c3ccc(I)cc13)C2`, the Ki in assay [1] worked out at 2660 nM; in assay [2], 1160 nM; in assay [3], 1810 nM; in assay [4] it was 1120 nM; in assay [5], 213 nM.

For `[11CH3]Oc1ccc2c(c1)CCN(CCCc1c[nH]c3ccc(Br)cc13)C2`, the Ki turned out to be 13.3 nM in assay [1]; 1030 nM in assay [2]; 2770 nM in assay [3]; 50 nM in assay [4]; 11.4 nM in assay [5].

Regarding `[11CH3]Oc1ccc2c(c1)CCN(CCCc1c[nH]c3ccc(I)cc13)C2`, the Ki in assay [1] was found to be 1110 nM; in assay [2], 3650 nM; in assay [3] it was 712 nM; in assay [4], 685 nM; in assay [5] it was 374 nM.

On to `CNC(C)Cc1ccc2c(c1)OCO2` (configuration not stated) [MIDOMAFETAMINE], for which the Ki in assay [1] turned out to be 2.03 nM; in assay [5], 0.73 nM.

Take `[11CH3]Oc1cccc2c1CCN(CCCc1c[nH]c3ccc(Br)cc13)C2`: the inhibition constant Ki in assay [1] was determined as 2980 nM; in assay [2], 3490 nM; in assay [3], 6600 nM; in assay [4], 1990 nM; in assay [5], 1910 nM.

As to `[11CH3]Oc1ccc2c(c1)CCN(CCCc1c[nH]c3ccc(F)cc13)C2`, the Ki was found to be 25.3 nM in assay [1]; 2490 nM in assay [2]; 1680 nM in assay [3]; 54 nM in assay [4]; 4.11 nM in assay [5].
